Stability, microsomal CLint and Microsomal intrinsic clearance data for 35 compounds are collected here from ChEMBL document CHEMBL4371073, “Improvement of Aqueous Solubility of Lapatinib-Derived Analogues: Identification of a Quinolinimine Lead for Human African Trypanosomiasis Drug Development” (J Med Chem, 2019).

A short description of one series: Chemical stability in 0.01 N NaOH solution at 2 mg up to 16 hrs by LC-MS analysis. Type of series: physicochemical.
Conditions: not given
Consider `CN1CCCN(c2ncc(-c3ccc4/c(=N/c5cnccn5)ccn(C)c4c3)cn2)CC1`, for which the Stability result is reported as “Stable”.

Another series is described as follows: Intrinsic clearance in human liver microsomes by LC-MS/MS analysis. Conditions: liver microsomes, read-out: CLH. Format: ADME, Microsome. Put shortly: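 Human liver microsomes were incubated with compound and samples analyzed by LC/MS/MS. Clint is expressed as μL/min/mg.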
On to `CN(CCNc1ncc(-c2ccc3c(Nc4cnccn4)ccnc3c2)cn1)C(=O)OC(C)(C)C`, for which the microsomal CLint was greater than 300 µL/min/mg.

`CN1CCN(c2ncc(-c3ccc4c(Nc5cnccn5)ccnc4c3)cn2)CC1`: the microsomal CLint turned out to be 180 µL/min/mg.

The series is the same for the next values; noted with them: microsomes.
The compound `CN1CC2(CCN(c3ncc(-c4ccc5c(Nc6cnccn6)ccnc5c4)cn3)C2)C1` showed a Microsomal intrinsic clearance of 43 µL/min/mg.

`Cc1cnc(Nc2ccnc3cc(-c4cnc(N5CCCN(C)CC5)nc4)ccc23)cn1` gave a Microsomal intrinsic clearance of 100 µL/min/mg.

Consider `COC(=O)[C@@H]1CCCN1c1ncc(-c2ccc3c(Nc4cnccn4)ccnc3c2)cn1`, for which the Microsomal intrinsic clearance is 220 µL/min/mg.

`CCN1CCN(c2ncc(-c3ccc4c(Nc5cnccn5)ccnc4c3)cn2)CC1` registered a Microsomal intrinsic clearance greater than 300 µL/min/mg.

For the compound `CCCN1CCCN(c2ncc(-c3ccc4c(Nc5cnccn5)ccnc4c3)cn2)CC1`, the Microsomal intrinsic clearance came to 300 µL/min/mg.

In turn, `Cc1nccnc1Nc1ccnc2cc(-c3cnc(N4CCCN(C)CC4)nc3)ccc12` displayed a Microsomal intrinsic clearance of 79 µL/min/mg.

`CN1CCN(c2ncc(-c3ccc4c(Nc5cnccn5)ccnc4c3)cn2)CC1.CS(=O)(=O)O` returned a Microsomal intrinsic clearance of 170 µL/min/mg.

In turn, `CN1CCN(c2ncc(-c3ccc4c(NC5CCOCC5)ccnc4c3)cn2)CC1` displayed a Microsomal intrinsic clearance of 94 µL/min/mg.

On to `c1cnc(Nc2ccnc3cc(-c4cnc(N5CCCCCC5)nc4)ccc23)cn1`, for which the Microsomal intrinsic clearance was greater than 300 µL/min/mg.

As for `COc1ccc(NC(=O)c2ccc(-c3cnc(N4CCCN(C)CC4)nc3)cc2O)cc1Cl`, the Microsomal intrinsic clearance is 24 µL/min/mg.

`CCCn1cc/c(=N\c2cnccn2)c2ccc(-c3cnc(N4CCCN(C)CC4)nc3)cc21` showed a Microsomal intrinsic clearance of 51 µL/min/mg.

On to `CC(C)(C)OC(=O)NCCNc1ncc(-c2ccc3c(Nc4cnccn4)ccnc3c2)cn1`, for which the Microsomal intrinsic clearance is greater than 300 µL/min/mg.

Take `CCN1CCCN(c2ncc(-c3ccc4c(Nc5cnccn5)ccnc4c3)cn2)CC1`: the Microsomal intrinsic clearance was determined as 200 µL/min/mg.

In turn, `CN1CCN(c2ncc(-c3ccc4c(N[C@@H]5CCCC[C@H]5O)ccnc4c3)cn2)CC1` yielded a Microsomal intrinsic clearance of 160 µL/min/mg.

As to `CN1CCN(c2ncc(-c3ccc4c(Nc5cnccn5)ccnc4c3)cn2)CC1.Cl`, the Microsomal intrinsic clearance turned out to be 160 µL/min/mg.

For `c1cnc(Nc2ccnc3cc(-c4cnc(N5CCNCC5)nc4)ccc23)cn1`, the Microsomal intrinsic clearance is 30 µL/min/mg.

`CCn1cc/c(=N\c2cnccn2)c2ccc(-c3cnc(N4CCCN(C)CC4)nc3)cc21` came in with a Microsomal intrinsic clearance of 38 µL/min/mg.

`CN1CCN(c2ccc(-c3ccc4c(Nc5cnccn5)ccnc4c3)cc2)CC1` gave a Microsomal intrinsic clearance of 61 µL/min/mg.

As to `CN1CCN(c2ncc(-c3ccc4c(NC5CCCCC5)ccnc4c3)cn2)CC1`, the Microsomal intrinsic clearance was found to be 300 µL/min/mg.

Turning to `CN(C)CCN(C)c1ncc(-c2ccc3c(Nc4cnccn4)ccnc3c2)cn1`, the Microsomal intrinsic clearance is 45 µL/min/mg.

The compound `CN1C[C@H]2C[C@@H]1CN2c1ncc(-c2ccc3c(Nc4cnccn4)ccnc3c2)cn1` had a Microsomal intrinsic clearance of 41 µL/min/mg.

Regarding `CN1CCCN(c2ncc(-c3ccc4c(N(C)c5cnccn5)ccnc4c3)cn2)CC1`, the Microsomal intrinsic clearance is 170 µL/min/mg.

In turn, `CN1CCN(c2ncc(Nc3ccc4c(Nc5cnccn5)ccnc4c3)cn2)CC1` had a Microsomal intrinsic clearance of 46 µL/min/mg.

`CN1CCN(c2ncc(-c3ccc4c(NCC5CCOCC5)ccnc4c3)cn2)CC1` yielded a Microsomal intrinsic clearance of 170 µL/min/mg.

`CN1CCC2(CCN(c3ncc(-c4ccc5c(Nc6cnccn6)ccnc5c4)cn3)C2)C1` (stereo not drawn) yielded a Microsomal intrinsic clearance of 77 µL/min/mg.

Take `CN1CCCN(c2ncc(-c3ccc4c(Nc5cnccn5)ccnc4c3)cn2)CC1`: the Microsomal intrinsic clearance is 77 µL/min/mg.

The compound `Cc1cncc(Nc2ccnc3cc(-c4cnc(N5CCCN(C)CC5)nc4)ccc23)n1` registered a Microsomal intrinsic clearance of 72 µL/min/mg.

For `O=C(O)CN1CCN(c2ncc(-c3ccc4c(Nc5cnccn5)ccnc4c3)cn2)CC1`, the Microsomal intrinsic clearance was 53 µL/min/mg.

In turn, `O=C(O)[C@@H]1CCCN1c1ncc(-c2ccc3c(Nc4cnccn4)ccnc3c2)cn1` returned a Microsomal intrinsic clearance of less than 3 µL/min/mg.

The compound `CN1CCN(c2ncc(-c3ccc4c(Nc5cnccn5)ccnc4c3)cn2)CC1.O=C(O)CC(O)(CC(=O)O)C(=O)O` had a Microsomal intrinsic clearance of 190 µL/min/mg.

On to `NCCNc1ncc(-c2ccc3c(Nc4cnccn4)ccnc3c2)cn1`, for which the Microsomal intrinsic clearance is 86 µL/min/mg.

Take `CN1C[C@@H]2C[C@H]1CN2c1ncc(-c2ccc3c(Nc4cnccn4)ccnc3c2)cn1`: the Microsomal intrinsic clearance was found to be 37 µL/min/mg.

The nature of another series: Stability in presence of sodium cyanide at 2.3 mg up to 24 hrs by LC-MS analysis. Type of series: physicochemical.
Conditions: not given
`CN1CCCN(c2ncc(-c3ccc4/c(=N/c5cnccn5)ccn(C)c4c3)cn2)CC1`: the Stability entry is given as “Stable”.

The nature of a further series: Stability in presence of GSH at 2.3 mg up to 24 hrs by LC-MS analysis. Type of series: physicochemical.
Conditions: not given
Consider `CN1CCCN(c2ncc(-c3ccc4/c(=N/c5cnccn5)ccn(C)c4c3)cn2)CC1`, for which the Stability entry is “Stable”.

The next series can be described thus: Chemical stability in 0.01 N HCl solution at 2 mg up to 16 hrs by LC-MS analysis. Format: physicochemical.
Conditions: not given
Take `CN1CCCN(c2ncc(-c3ccc4/c(=N/c5cnccn5)ccn(C)c4c3)cn2)CC1`: the Stability entry was “Stable”.
